Source: ChEMBL document CHEMBL4411287, “Discovery and optimization of a series of 3-substituted indazole derivatives as multi-target kinase inhibitors for the treatment of lung squamous cell carcinoma” (Eur J Med Chem, 2019)
Calls of active or inactive are those of the source. No cut-off for these calls is given here.

Experiments:
[1] = target: Vascular endothelial growth factor receptor 1 (Homo sapiens) (UniProt P17948); test: Inhibition of VEGFR1 (unknown origin) at 1000 nM relative to control
Sequence of Vascular endothelial growth factor receptor 1 (Homo sapiens) (P17948 whole entry): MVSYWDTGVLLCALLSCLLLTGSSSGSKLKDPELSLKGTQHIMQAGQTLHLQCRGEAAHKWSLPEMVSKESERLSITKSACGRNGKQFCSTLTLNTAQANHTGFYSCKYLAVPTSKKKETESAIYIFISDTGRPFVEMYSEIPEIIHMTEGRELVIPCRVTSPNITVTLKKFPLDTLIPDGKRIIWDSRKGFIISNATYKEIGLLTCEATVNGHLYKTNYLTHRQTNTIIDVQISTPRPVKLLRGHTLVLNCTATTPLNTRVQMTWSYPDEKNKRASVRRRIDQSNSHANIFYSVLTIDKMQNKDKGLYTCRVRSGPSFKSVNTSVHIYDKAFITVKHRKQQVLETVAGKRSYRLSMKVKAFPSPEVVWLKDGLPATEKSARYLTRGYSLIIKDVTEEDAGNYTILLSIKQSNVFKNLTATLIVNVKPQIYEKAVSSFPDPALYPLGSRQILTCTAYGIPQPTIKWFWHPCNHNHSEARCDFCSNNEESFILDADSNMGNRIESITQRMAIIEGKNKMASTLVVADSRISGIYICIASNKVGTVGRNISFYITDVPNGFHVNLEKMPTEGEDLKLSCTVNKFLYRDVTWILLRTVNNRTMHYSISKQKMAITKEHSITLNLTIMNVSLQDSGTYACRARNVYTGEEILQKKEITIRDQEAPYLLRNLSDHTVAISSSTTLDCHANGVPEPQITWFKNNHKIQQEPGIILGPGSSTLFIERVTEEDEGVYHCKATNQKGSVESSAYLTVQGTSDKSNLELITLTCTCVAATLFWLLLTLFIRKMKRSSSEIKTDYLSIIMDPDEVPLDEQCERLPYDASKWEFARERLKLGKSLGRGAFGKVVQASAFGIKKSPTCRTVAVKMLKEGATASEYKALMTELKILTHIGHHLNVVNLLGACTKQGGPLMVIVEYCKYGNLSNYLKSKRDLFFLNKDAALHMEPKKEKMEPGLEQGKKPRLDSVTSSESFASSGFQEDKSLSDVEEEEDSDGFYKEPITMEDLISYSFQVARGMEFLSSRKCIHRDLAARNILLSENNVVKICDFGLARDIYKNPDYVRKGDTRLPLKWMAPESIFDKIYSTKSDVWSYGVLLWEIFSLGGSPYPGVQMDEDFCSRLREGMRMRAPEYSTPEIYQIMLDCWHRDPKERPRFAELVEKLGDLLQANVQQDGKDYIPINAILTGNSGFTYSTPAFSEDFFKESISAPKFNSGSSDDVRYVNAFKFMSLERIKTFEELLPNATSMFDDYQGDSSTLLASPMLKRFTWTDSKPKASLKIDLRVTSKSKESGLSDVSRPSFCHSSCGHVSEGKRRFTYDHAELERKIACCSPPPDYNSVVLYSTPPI
How it was run: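 ELISA with purified recombinant kinase on plates precoated with poly(Glu,Tyr) 4:1 at 20 µg/mL. ATP 10 µM in HEPES pH 7.4 buffer with MgCl2, MnCl2, Na3VO4 and DTT. Run 60 min at 37 °C. Detected with anti-phosphotyrosine PY99, HRP secondary antibody and o-phenylenediamine, read at 490 nm. Inhibition % = [1 − A490/A490 control]×100. 1% DMSO as negative control.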

[2] = target: Insulin-like growth factor 1 receptor (Homo sapiens) (UniProt P08069); test: Inhibition of IGF1R (unknown origin) at 100 nM relative to control
How it was run: (§1)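 Purified recombinant kinase domains run in ELISA on precoated poly(Glu,Tyr) 4:1 (20 µg/mL) with 10 µM ATP in 50 mM HEPES pH 7.4, 50 mM MgCl2, 0.5 mM MnCl2, 0.2 mM Na3VO4, 1 mM DTT; 1% DMSO control; 60 min at 37 °C. Phosphotyrosine read by PY99 antibody, HRP anti-mouse IgG, OPD/H2O2 at 490 nm; inhibition = [1−A490/A490control]×100%; two separate experiments.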

[3] = target: Mitogen-activated protein kinase 1 (Homo sapiens) (UniProt P28482); test: Inhibition of ERK2 (unknown origin) at 10 nM relative to control
Sequence of Mitogen-activated protein kinase 1 (Homo sapiens) (P28482 whole entry): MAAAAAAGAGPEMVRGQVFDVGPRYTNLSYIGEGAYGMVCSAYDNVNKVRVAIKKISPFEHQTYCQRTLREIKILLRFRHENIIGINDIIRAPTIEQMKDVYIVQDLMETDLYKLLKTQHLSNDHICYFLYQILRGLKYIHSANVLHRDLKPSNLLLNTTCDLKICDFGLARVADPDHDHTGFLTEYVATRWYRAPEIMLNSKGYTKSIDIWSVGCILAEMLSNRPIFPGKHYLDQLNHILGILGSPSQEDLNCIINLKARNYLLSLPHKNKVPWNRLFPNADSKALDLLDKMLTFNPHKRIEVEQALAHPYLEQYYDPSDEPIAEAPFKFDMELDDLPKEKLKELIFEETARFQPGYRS

[4] = target: Mitogen-activated protein kinase 1 (Homo sapiens) (UniProt P28482); test: Inhibition of ERK2 (unknown origin) at 1000 nM relative to control
[5] = target: Fibroblast growth factor receptor 2 (Homo sapiens) (UniProt P21802); test: Inhibition of FGFR2 (unknown origin) at 100 nM relative to control; how it was run: as §1
Sequence of Fibroblast growth factor receptor 2 (Homo sapiens) (P21802 22-821 limits assumed): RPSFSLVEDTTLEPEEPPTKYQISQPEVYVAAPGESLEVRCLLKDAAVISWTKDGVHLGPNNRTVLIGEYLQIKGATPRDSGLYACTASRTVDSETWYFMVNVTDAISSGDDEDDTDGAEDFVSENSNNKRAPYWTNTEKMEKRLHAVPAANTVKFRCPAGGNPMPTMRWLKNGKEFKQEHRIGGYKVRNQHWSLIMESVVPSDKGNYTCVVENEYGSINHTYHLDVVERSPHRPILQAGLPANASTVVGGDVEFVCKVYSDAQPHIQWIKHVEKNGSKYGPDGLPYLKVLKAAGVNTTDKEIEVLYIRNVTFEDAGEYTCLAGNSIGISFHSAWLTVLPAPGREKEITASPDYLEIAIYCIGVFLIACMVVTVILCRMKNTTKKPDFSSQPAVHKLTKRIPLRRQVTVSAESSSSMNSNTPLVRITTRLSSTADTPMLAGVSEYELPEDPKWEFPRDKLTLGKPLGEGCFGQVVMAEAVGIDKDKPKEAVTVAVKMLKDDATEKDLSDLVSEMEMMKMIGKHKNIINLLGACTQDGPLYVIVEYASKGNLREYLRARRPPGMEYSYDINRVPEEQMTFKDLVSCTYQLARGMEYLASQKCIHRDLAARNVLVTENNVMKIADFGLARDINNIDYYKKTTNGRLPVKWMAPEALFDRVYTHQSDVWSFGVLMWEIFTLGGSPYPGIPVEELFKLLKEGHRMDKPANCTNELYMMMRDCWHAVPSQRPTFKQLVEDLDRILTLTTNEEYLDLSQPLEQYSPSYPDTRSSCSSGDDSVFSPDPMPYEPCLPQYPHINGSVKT

[6] = target: Mitogen-activated protein kinase 3 (Homo sapiens) (UniProt P27361); test: Inhibition of ERK1 (unknown origin) at 1000 nM relative to control
Sequence of Mitogen-activated protein kinase 3 (Homo sapiens) (P27361 whole entry, the tested form may be a part): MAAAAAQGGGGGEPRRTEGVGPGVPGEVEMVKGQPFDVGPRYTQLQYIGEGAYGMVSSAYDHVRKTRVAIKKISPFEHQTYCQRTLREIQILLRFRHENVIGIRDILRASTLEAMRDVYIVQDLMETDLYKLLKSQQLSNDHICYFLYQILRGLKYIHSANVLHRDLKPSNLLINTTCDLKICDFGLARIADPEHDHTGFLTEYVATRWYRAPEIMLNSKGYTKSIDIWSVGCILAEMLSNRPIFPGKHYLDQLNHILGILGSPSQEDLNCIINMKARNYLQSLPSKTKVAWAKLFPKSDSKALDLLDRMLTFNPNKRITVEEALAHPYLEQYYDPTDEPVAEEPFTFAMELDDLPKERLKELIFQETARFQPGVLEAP

[7] = test system: T1, Discoidin domain-containing receptor 2 (Homo sapiens), Q16832 [I638F]; test: Inhibition of DDR2 I638F mutant in human NCI-H2286 cells assessed as decrease in AKT phosphorylation at […] after 2 hrs by Western blot analysis; assay type: cell-based
T1 sequence (whole entry): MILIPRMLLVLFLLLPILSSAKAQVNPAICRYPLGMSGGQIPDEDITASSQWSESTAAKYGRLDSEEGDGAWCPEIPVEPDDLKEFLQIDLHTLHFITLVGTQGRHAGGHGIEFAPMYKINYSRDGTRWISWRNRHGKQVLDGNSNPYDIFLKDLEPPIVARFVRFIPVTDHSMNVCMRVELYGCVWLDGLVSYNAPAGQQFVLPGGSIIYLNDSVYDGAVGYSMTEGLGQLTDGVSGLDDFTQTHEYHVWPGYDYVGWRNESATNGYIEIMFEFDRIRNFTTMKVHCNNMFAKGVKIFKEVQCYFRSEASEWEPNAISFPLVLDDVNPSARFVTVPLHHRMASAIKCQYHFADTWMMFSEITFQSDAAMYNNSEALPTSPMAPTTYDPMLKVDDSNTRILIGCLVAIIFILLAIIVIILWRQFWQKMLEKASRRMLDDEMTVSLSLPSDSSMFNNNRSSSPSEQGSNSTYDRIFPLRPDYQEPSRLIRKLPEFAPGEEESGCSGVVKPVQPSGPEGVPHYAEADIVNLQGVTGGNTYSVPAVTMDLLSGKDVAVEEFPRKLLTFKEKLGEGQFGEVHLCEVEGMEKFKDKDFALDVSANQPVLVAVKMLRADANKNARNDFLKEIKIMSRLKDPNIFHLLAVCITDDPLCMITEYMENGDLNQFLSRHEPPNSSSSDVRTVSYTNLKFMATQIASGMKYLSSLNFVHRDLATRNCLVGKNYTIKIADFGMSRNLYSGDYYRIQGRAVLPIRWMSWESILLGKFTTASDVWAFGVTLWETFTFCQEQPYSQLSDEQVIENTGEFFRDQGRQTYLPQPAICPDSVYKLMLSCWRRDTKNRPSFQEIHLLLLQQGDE
How it was run: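 NCI-H2286 cells exposed to compound for 2 h at 37 °C and lysed in SDS sample buffer. Lysates run on 10% SDS-PAGE and blotted to nitrocellulose. Membranes probed for phospho- and total DDR2, ERK and Akt, with GAPDH as loading control, and detected by HRP secondary antibody and enhanced chemiluminescence.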

[8] = target: Cyclin-dependent kinase 6 (Homo sapiens) (UniProt Q00534); test: Inhibition of CDK6 (unknown origin) at 1000 nM relative to control
Sequence of Cyclin-dependent kinase 6 (Homo sapiens) (Q00534 whole entry): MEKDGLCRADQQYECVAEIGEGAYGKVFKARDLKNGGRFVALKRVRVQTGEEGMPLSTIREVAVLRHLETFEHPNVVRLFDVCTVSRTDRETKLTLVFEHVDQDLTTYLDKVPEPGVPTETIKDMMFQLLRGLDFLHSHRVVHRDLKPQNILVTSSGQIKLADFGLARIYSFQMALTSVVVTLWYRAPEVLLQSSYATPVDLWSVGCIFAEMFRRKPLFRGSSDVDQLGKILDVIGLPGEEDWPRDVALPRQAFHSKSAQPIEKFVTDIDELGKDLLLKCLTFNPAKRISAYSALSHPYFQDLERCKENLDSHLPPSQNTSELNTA

[9] = target: ALK tyrosine kinase receptor (Homo sapiens) (UniProt Q9UM73); test: Inhibition of ALK (unknown origin) at 100 nM relative to control
Sequence of ALK tyrosine kinase receptor (Homo sapiens) (Q9UM73 19-1620 limits assumed): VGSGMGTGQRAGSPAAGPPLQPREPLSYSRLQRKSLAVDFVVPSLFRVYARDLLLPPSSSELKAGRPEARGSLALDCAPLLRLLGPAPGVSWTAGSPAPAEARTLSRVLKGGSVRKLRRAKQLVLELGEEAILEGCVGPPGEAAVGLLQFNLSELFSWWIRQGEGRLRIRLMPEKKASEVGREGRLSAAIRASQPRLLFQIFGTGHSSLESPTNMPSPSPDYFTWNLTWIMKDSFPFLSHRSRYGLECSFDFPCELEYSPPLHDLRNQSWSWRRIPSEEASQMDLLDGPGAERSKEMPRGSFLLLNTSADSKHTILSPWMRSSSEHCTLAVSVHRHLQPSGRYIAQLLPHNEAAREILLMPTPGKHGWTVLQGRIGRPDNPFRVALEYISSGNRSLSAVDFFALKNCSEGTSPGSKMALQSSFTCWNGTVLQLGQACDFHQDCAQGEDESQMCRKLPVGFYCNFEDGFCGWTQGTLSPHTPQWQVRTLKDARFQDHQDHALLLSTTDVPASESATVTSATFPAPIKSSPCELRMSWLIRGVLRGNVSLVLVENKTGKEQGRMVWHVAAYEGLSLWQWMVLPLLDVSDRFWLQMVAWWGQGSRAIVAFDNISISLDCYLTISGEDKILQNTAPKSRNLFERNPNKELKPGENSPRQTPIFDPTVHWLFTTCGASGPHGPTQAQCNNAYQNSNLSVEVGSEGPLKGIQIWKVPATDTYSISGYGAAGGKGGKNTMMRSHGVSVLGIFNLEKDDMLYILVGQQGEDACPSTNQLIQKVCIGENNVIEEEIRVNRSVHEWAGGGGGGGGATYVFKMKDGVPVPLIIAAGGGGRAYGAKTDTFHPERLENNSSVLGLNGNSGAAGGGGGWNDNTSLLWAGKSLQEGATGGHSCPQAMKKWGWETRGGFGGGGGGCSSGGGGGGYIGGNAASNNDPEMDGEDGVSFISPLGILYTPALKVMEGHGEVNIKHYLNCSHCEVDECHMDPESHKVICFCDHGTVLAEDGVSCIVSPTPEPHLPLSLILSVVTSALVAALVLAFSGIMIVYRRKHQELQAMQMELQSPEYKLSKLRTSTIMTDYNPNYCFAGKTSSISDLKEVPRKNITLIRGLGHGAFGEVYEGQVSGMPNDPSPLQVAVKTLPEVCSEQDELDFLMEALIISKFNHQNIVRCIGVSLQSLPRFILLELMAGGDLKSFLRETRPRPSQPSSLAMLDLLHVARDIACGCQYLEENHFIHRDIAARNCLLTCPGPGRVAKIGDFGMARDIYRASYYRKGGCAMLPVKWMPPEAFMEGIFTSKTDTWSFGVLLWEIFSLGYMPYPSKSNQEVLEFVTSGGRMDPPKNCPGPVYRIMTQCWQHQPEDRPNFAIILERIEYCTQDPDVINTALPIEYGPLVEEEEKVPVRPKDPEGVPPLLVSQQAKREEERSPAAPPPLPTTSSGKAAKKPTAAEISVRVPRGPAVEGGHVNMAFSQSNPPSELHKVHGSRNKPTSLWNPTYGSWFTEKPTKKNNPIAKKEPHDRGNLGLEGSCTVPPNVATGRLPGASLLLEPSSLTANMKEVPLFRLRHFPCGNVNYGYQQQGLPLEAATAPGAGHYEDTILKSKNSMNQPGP

[10] = target: Tyrosine-protein kinase JAK2 (Homo sapiens) (UniProt O60674); test: Inhibition of JAK2 (unknown origin) at 1000 nM relative to control; how it was run: as §1
[11] = target: Receptor tyrosine-protein kinase erbB-4 (Homo sapiens) (UniProt Q15303); test: Inhibition of ErbB4 (unknown origin) at 10 nM relative to control; how it was run: as §1
[12] = AUC (0 to infinity) in ICR(CD-1) mouse at 10 mg/kg, po administered via gavage by triple quadrupole mass spectrometric analysis; assay type: ADME, organism-based; set-up: dose 10 mg/kg, route oral, time infinity; conditions: in vivo
How it was run: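 Oral gavage at 1 mg/mL in 1% Tween80/water to male ICR mice (18-22 g, n=3). Plasma sampled at 0.25, 0.5, 1, 2, 4, 8 and 24 h, protein precipitated with methanol:acetonitrile (1:1) containing internal standard, and quantified by UPLC-triple quadrupole MS. AUC and MRT were taken from per-animal time-concentration curves. Cmax is the maximum plasma level and Tmax the time to reach it.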

[13] = test system: NCI-H2286; test: Antiproliferative activity against human NCI-H2286 cells after 72 hrs by CCK8 assay; conditions: NCI-H2286, 72 h
[14] = target: Focal adhesion kinase 1 (Homo sapiens) (UniProt Q05397); test: Inhibition of FAK (unknown origin) at 100 nM relative to control; how it was run: as §1
[15] = target: Fibroblast growth factor receptor 4 (Homo sapiens) (UniProt P22455); test: Inhibition of FGFR4 (unknown origin) at 10 nM relative to control; how it was run: as §1
[16] = target: Cyclin-dependent kinase 6 (Homo sapiens) (UniProt Q00534); test: Inhibition of CDK6 (unknown origin) at 10 nM relative to control
[17] = target: Epidermal growth factor receptor (Homo sapiens) (UniProt P00533); test: Inhibition of EGFR (unknown origin) at 1000 nM relative to control; how it was run: as §1
[18] = Tmax in ICR(CD-1) mouse at 10 mg/kg, po administered via gavage by triple quadrupole mass spectrometric analysis; assay type: ADME, organism-based; conditions: in vivo
How it was run: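 Dosed by gavage at 1 mg/mL in 1% Tween80/water to male ICR mice, 18-22 g, n=3. Blood taken at 0.25, 0.5, 1, 2, 4, 8 and 24 h. Plasma precipitated with methanol:acetonitrile (1:1) containing internal standard, then UPLC-MS/MS on a C18 column with an ammonium acetate/formic acid–acetonitrile gradient. Tmax read directly from the data; MRT calculated per animal from concentration–time curves.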

[19] = target: Fibroblast growth factor receptor 2 (Homo sapiens) (UniProt P21802); test: Inhibition of FGFR2 (unknown origin) at 10 nM relative to control; how it was run: as §1

inhibition [1]: 86.6% | inhibition [2]: 8.2% | inhibition [3]: 0.3% | inhibition [4]: 2.7% | inhibition [5]: 95% | inhibition [6]: 3.8% | inhibition [7]: Active | inhibition [8]: 5.9% | inhibition [9]: 71.7% | inhibition [10]: 16.8% | inhibition [11]: 0% | AUC(0-inf) [12]: 7680 ng·h/mL | IC50 [13]: 93 nM | inhibition [14]: 8.4% | inhibition [15]: 8.1% | inhibition [16]: 0.5% | inhibition [17]: 18.1% | Tmax [18]: 2 h | inhibition [19]: 67.8%
SMILES: Cc1ccc(C(=O)Nc2cccc(C(F)(F)F)c2)cc1-c1ccc2c(-c3cnn(C4CC4)c3)n[nH]c2c1
